# Source: PubChem BioAssay (several laboratories)
# BB579 growth dn = growth inhibitors of yeast BB579 in restrictive medium, primary screen, yeast lifespan-shortening project, S. cerevisiae | OD615, 48 h | inhibition, % at 10 µM | actives 0.51% (n = 140,000);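 active = inhibition above a set limit, 3 SD over the mean compound inhibition, cut at about 44% in these data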
#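 System: DeaD yeast strain BB579; buffer or medium: CSMM-D dextrose restrictive medium; technique: OD at 615 nm; schedule: 4 h cell preincubation, 48 h compound exposure, 30 °C humidified; doses: single 10 µM dose; controls: amphotericin B 10 µg/mL, positive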
# Measles CPE = compounds protecting cells from measles virus cytopathic effect, primary screen, measles RdRp inhibitor project, single point, MLSMR library, absorbance. Measles virus-infected cells, CPE protection. protection (pct of control), % at 4 µM. actives 1.5% (n = 140,000); in the data active = protection mostly above about 24%, no sharp cut-off; inactive = mostly below about 26%
# RAM network inh = inhibitors of the yeast RAM network, primary screen, dse1pr::URA3 reporter, 5-FOA selection; S. cerevisiae dse1pr::URA3 reporter, 5-FOA growth OD615, 2 d; analog-sensitive cbk1-as2 kinase mutant strain; inhibition, % at 50 µM; actives 1.8% (n = 190,000);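 active = inhibition above a set limit, 3 SD over mean compound inhibition, cut at about 8.4% in these data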;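 note: 0% = DMSO-only wells with no growth and 100% = 10 µM 1-NA-PP1 full growth; inhibition rescues growth on 5-FOA so higher OD means more RAM inhibition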
# Yeast lifespan up = compounds extending yeast replicative lifespan, primary screen, S. cerevisiae, OD615; S. cerevisiae growth with nicotinamide; deaD strain in restrictive glucose medium; inhibition of the nicotinamide effect, % at 10 µM; actives 0.68% (n = 130,000);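 active = inhibition above a set limit, placed 3 SD over the median of all compounds, cut at about 26% in these data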;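 note: 0% = nicotinamide-treated wells and 100% = cells grown without nicotinamide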
#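 System: Modified budding yeast, DeaD strain | Buffer or medium: Restrictive glucose medium | Also added: 1.5 mM nicotinamide | Doses: 10 µM single point, 0.25% DMSO | Schedule: 48 h compound exposure at 30 °C, humidified | Detection: Absorbance at 615 nm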
# An asterisk follows results filed as active; / = no result given. Sampled rows, rich in hits. Any-hit rate of the full collection: about 3.8%.
SMILES,BB579 growth dn,Measles CPE,RAM network inh,Yeast lifespan up
CSc1ccc(-c2nc(O)c3cnccn23)cc1,/,/,1,/
OCCN1CCN(c2ncnc3sc(-c4ccccc4)cc23)CC1,/,/,2,/
CCOC(=O)c1ccccc1N1C(=O)CSC1=S,-25,13,0,37*
C/C(=N\NC(=O)c1ccccc1)c1ccc(-n2ccnc2)cc1,-8,16,3,0
O=C(/C=C/c1cccc([N+](=O)[O-])c1)NCc1ccc2c(c1)OCO2,-23,8,0,-2
CC(O)CNc1cnccn1 (stereo not drawn),/,/,0,/
O=C(c1ccco1)n1nc(-c2cccnc2)nc1NCc1ccco1,/,/,2,/
COc1ccc(CC(=O)OCC(=O)N2N=C(c3ccccc3)CC2c2ccc(OC)cc2)cc1 (stereo not drawn),-15,18,8.9*,2
O=C(c1cccs1)N(c1ccc(Br)cc1)C1C=CS(=O)(=O)C1 (stereo not drawn),/,/,2,/
CCCCN(CCCC)C(=S)N/N=C/c1c(C)[nH]n(-c2ccccc2)c1=O,78*,3,3,-12
COC(=O)CSc1nnnn1-c1ccccc1,-49,8,-1,-11
CCN1CCN(CC(=O)Nc2ccc(Cl)c(S(=O)(=O)N(C)C)c2)CC1,/,/,1,/
O=C(c1ccccc1)N(C1=NCCCCS1)c1ccccc1,-21,3,1,5
CCOc1ccccc1Nc1nc(N)nc(CSc2nccc(C)n2)n1,-7,24*,1,-17
O=S(=O)(c1ccc(Oc2ccc(-c3nnco3)cc2)nc1)N1CCC(Cc2ccccc2)CC1,-101,43*,2,-14
O=C1/C(=C/c2cccs2)Sc2ccccc21,-46,18,3,-5
COc1cc(OC)c(NC(=O)CCCn2c(=O)oc3ccccc32)cc1Cl,-19,24,11*,2
CSc1nnc(NC(=O)c2ccc(S(=O)(=O)N(C)C)cc2)s1,/,/,3,/
COc1ccc2cnn(CCOc3cc(C)ccc3C(C)C)c(=O)c2c1OC,-10,13,2,5
CCOC(=O)c1ccc(CNCc2ccc(Br)cc2)cc1,-4,11,2,6
C=CCN1C(=O)C(C)(C)N(C(C)=O)c2ccccc21,-31,20*,2,28*
O=C(c1ccco1)N1CCN(CCCCOc2cccc3ccccc23)CC1,-17,27*,0,-2
CCC(C)/C(C)=N/NC(=O)c1ccc(COc2ccc(Cl)c(C)c2)cc1 (stereo not drawn),97*,13,0,-8
Cc1ccc(S(=O)(=O)N(C)C)cc1NC(=O)CCNC(=O)c1ccccc1Cl,-16,54*,-1,1
O=C(NCCc1ccccc1)c1cc(S(=O)(=O)N2CCOCC2)ccc1F,-16,18,2,-6
SMILES,BB579 growth dn,Measles CPE,RAM network inh,Yeast lifespan up
O=C(c1ccco1)N(Cc1ccc([N+](=O)[O-])cc1)c1ccc(Br)cc1,-37,7,8.4*,3
COC(=O)[C@H](C)NC(=O)NC1CCCc2ccccc21 (stereo partly drawn),-11,56*,1,-6
S=C(Nc1ccc(Cl)cc1)c1nc2ccccc2s1,-67,7,8.4*,7
COc1ccc(OC)c(-c2cc(C(=O)N3CCCc4ccccc43)no2)c1,-41,7,9.3*,-2
CCc1ccc(/C=C2/Sc3ccccc3N(CC(=O)NCCCOC)C2=O)cc1,/,/,9.8*,/
COc1ccc(C(=O)N/N=C/c2sc3ccccc3c2O)cc1,85*,3,0,-2
Cc1ccccc1C(=O)NC(NC(=O)c1ccccc1C)c1cccc([N+](=O)[O-])c1,-11,11,2,-2
C/C(=N/NC(=O)c1sc(=S)n(C)c1C)c1ccccc1,-9,5,1,-7
CCOC(=O)CN(C(=O)CSc1nnc2c(n1)[nH]c1c(C)cc(C)cc12)c1ccccc1,-59,29,8.9*,-8
O=C(NCc1ccccn1)NC12CC3CC(CC(C3)C1)C2,-49,5,1,32*
COc1ccc(/C=C/C(=O)N[C@H](C(=O)O)C(C)C)cc1,/,/,1,/
CN1C(=O)C2C(c3ccc(N(C)C)cc3)NN(Cc3ccccc3)C2C1=O (stereo not drawn),/,/,2,/
CCc1nn(C)c(-c2n[nH]c(=S)n2N)c1Cl,-9,44*,1,-20
CCCC(=O)Nc1ccc(-c2cnc(-c3ccc(NC(=O)CCC)cc3)nc2)cc1,-34,26,4,2
CCCn1c2c(c(O)c(C(=O)Nc3ccc(OC)cc3)c1=O)CCCC2,-89,6,9.2*,51
CCC(=O)N(NC1=NS(=O)(=O)c2ccccc21)S(=O)(=O)c1ccc(C)cc1,/,/,2,/
CC(=O)O[C@]1(C(C)=O)CC[C@H]2[C@@H]3C=C(Cl)C4=CC(=O)CC[C@]4(C)[C@H]3CC[C@@]21C,-18,8,8.8*,2
CCOC(=O)C1C(=O)NC(SCC(=O)Nc2nccs2)=C(C#N)C1c1ccccc1OCC (stereo not drawn),-10,3,1,27*
COc1ccc(OC)c(N/C=C/C(=C(C#N)C#N)N(C)C)c1,/,/,1,/
C/C=C/c1ccc(OCCCCOc2ccc(OC)cc2)c(OC)c1,-44,9,10*,-5
CCOC(=O)N1CCN(S(=O)(=O)c2ccc(C(=O)Nc3ccc4c(c3)C(=O)NC4=O)cc2)CC1,-23,19,4,3
Fc1ccc(N/N=C2/CC(c3ccccc3)Oc3ccccc32)c(F)c1 (stereo not drawn),86*,20,3,-7
COc1ccc(N2CCN(CC(=O)Nc3cccc(S(=O)(=O)N4CCOCC4)c3)CC2)cc1,-15,9,1,4
CCOC(=O)C1=C(C)NC(C)=C(C(=O)OCC)C1/C=C/c1ccccc1,-1,9,3,-1
O=C(C/C=N/OCc1c(Cl)cccc1Cl)c1cnc(-c2ccccc2)s1,-46,9,5,-5
SMILES,BB579 growth dn,Measles CPE,RAM network inh,Yeast lifespan up
O=C(CSc1ncccn1)Nc1ccc(S(=O)(=O)N2CCCCC2)cc1,-45,5,1,-17
Cn1c(=O)cc(SCC(=O)NCCC2=CCCCC2)c2cc(Cl)ccc21,-15,6,2,4
CCCc1cc(=O)[nH]c(SCC(=O)Nc2ccc(C)cc2)n1,/,/,8.5*,/
Cc1ccc(C(=O)NC(=S)Nc2cccc(NC(=O)c3ccccc3)c2)cc1[N+](=O)[O-],-9,6,10*,-3
CC(=O)Nc1c(S(=O)(=O)c2ccccc2)c2nc3ccccc3nc2n1Cc1ccccc1,-17,7,2,-7
O=C(CCC(=O)OCC(=O)c1ccc(-c2ccccc2)cc1)Nc1cccc2cccnc12,-55,5,10*,-18
O=C1c2ccccc2-c2cccc(C(=O)N3CCCCCC3)c21,-59,29*,1,20
